Reference: PubChem BioAssay AID602228 (Southern Research Specialized Biocontainment Screening …, 2012)
Inconclusive results are not listed. Calls of active or inactive are those of the source.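 The calls were made as follows: active = viability below 80% at one or more tested concentrations; inconclusive = replicate runs disagree on the 80% viability cutoff; inactive = viability above 80% at every tested concentration.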

How the values were obtained:
[1] = system: Vero E6 viability, CellTiter-Glo luminescence, 72 h; assay: viability loss in Vero E6 cells – cell-based, set 2, cytotoxicity control for PfM1AAP inhibitor project, dose response (AID 602228)
Summary of the method: (§1)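 Assay system: Vero E6 cell line / Medium: E-MEM plus 10% FBS / Doses: 10 concentrations, 2-fold dilution steps / Times: 72 h treatment at 37 °C / Measured by: CellTiter-Glo ATP luminescence / Read-out basis: % viability and CC50 from 4-parameter curve / Benchmarks: vehicle-treated cell wells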

[2] = as above; conditions: Vero E6 viability, CellTiter-Glo luminescence, 72 h; at 50 µM (top of the series)
Summary of the method: as §1

Which CC50 [1] does the source give for O=C(NCc1ccc(Cl)cc1)C1CCN(S(=O)(=O)c2ccc(Br)s2)CC1 here?
Its CC50 is 17.7 µM.

For O=C(NCc1ccc(F)cc1)C1CCN(S(=O)(=O)c2ccc(Br)s2)CC1, which CC50 [1] is on record?
The CC50 was 39.6 µM.

With O=C(NCc1ccccc1)C1CCN(S(=O)(=O)c2ccc(Br)s2)CC1 as the molecule, how does the CC50 [1] read?
Its CC50 is 47.4 µM.

Which viability [2] does the source give for CC[C@H](C)[C@H](NS(=O)(=O)c1ccc(Br)s1)C(=O)NCc1ccc2c(c1)OCO2 here?
Its viability is 95.3% (inactive).

For O=C(NCc1ccc2c(c1)OCO2)C1CCN(S(=O)(=O)c2ccc(Br)s2)CC1, which viability [2] is on record?
Its viability is 89.3% (inactive).
